Data from paper PMC3914721 (Biochemistry, 2013).
Several values for one entry are separate records, joined by “and”; a condition that tells them apart may be missing. Identical values can stand only once. Like-named read-outs stand apart in the source and are kept apart here.

How the values were obtained:
[1] = biological target: Ms sGC-NT13-CO (Manduca sexta, UniProt O77106); assay: Soret band shift titration of CO-saturated protein; type: binding
[2] = biological target: Ms sGC-NT (Manduca sexta, UniProt O77106); assay: Stimulator binding to Ms sGC-NT constructs, summary over constructs and methods; conditions: for Effect of α1 H-NOX removal on stimulator binding (Ms sGC-NT21 vs Ms sGC-NT13): unliganded proteins
[3] = biological target: T1, Ms sGC-NT21 (Manduca sexta, UniProt O77106); assay: CO titration monitoring the CO-bound Soret band; type: binding; conditions: for Kd^CO/Kd^CO′ cooperativity factor: ratio of CO dissociation constants without and with compound
Procedure, shortened: (§1)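 CO titrations were run at room temperature in 50 mM potassium phosphate pH 7.4, 100 mM KCl, 5% glycerol, at several YC-1 concentrations (0–50 μM). NT21 used a 10 cm cuvette with 0.1 μM protein; NT13 used a 1 cm cuvette with 1 μM protein. A four-state cooperative model was globally fit to normalized absorbance changes at 423 and 433 nm, giving Ka^CO, Ka^YC-1 and Kint. Kd^CO′ is the inverse of Ka^CO·Kint.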

[4] = biological target: Ms sGC-NT21-CO (Manduca sexta, UniProt O77106); assay: Soret band shift titration of CO-saturated protein; type: binding
[5] = biological target: T2, Ms sGC-NT13 (Manduca sexta, UniProt O77106); type: binding
[6] = Aqueous solubility
[7] = system: pre-constricted aortic rings; conditions: read-out: EC50 to stimulate sGC in pre-constricted aortic rings; cited from earlier work
[8] = biological target: T2, Ms sGC-NT13; assay: CO titration monitoring the CO-bound Soret band; type: binding; conditions: for Kd^CO/Kd^CO′ cooperativity factor: ratio of CO dissociation constants without and with compound
Procedure, shortened: as §1

[9] = biological target: T1, Ms sGC-NT21; type: binding; conditions: for Kint (CO) cooperativity factor: from global fitting
[10] = biological target: heterodimeric sGC proteins; assay: CO binding to heterodimeric sGC proteins, summary over constructs; set-up: species or system Manduca sexta; conditions: read-out: Kd^CO, range over heterodimeric proteins; absence of YC-1
Procedure, shortened: (§2)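 CO from a saturated solution was added by gas-tight syringe to protein in septum-capped 1 or 10 cm cuvettes. The appearance of the CO-bound Soret absorption band was followed, and data were fit to a single-site saturation ligand-binding model.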

[11] = biological target: Ms sGC-NT19; conditions: read-out: Kd^CO; no stimulator; ref 43; cited from earlier work
[12] = biological target: T3, Bt sGC β1(1–197) (Bos taurus, UniProt P16068); assay: CO titration monitoring the CO-bound Soret band; type: binding, Bos taurus (bovine)
T3 sequence (P16068 1-197): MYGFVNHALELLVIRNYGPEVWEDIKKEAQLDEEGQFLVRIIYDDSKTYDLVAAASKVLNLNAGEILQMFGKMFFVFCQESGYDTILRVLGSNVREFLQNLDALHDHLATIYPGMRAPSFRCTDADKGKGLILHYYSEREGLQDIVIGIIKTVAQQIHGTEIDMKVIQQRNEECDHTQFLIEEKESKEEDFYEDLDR
Procedure, shortened: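 Bovine β1 H-NOX construct was expressed in E. coli BL21(DE3)pRIPL with δ-aminolevulinic acid and ferric citrate. It was purified by Q-FF, S75 and second Q-FF chromatography and prepared in Ar-purged buffer with excess dithionite. CO from a saturated solution was titrated by gas-tight syringe into the septum-capped cuvette while the CO-bound Soret band was followed. Data were fit to a single-site saturation model.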

[13] = biological target: Ms sGC-NT2; conditions: read-out: Kd^CO, no stimulator, cited from earlier work
[14] = biological target: T4, Ms sGC β1(1–380) (Manduca sexta, UniProt O77106); assay: CO titration monitoring the CO-bound Soret band; type: binding; conditions: for Kd: read-out: Kd^CO
T4 sequence (O77106 1-380): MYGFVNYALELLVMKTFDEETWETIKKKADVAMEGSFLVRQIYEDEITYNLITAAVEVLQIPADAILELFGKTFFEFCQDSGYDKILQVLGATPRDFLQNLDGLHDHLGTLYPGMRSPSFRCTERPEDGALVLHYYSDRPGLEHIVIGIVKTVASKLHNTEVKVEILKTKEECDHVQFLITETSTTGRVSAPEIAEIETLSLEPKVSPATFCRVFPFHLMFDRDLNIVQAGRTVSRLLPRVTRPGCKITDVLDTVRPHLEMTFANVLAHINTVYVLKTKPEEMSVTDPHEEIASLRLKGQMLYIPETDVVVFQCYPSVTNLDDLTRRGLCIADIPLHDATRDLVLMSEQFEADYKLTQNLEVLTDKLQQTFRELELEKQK
Procedure, shortened: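 Ms β1(1–380) was expressed in E. coli Rosetta pLysS with 25 μM δ-aminolevulinic acid. It was purified by anion exchange, Ni-NTA (EDTA elution) and S200 gel filtration, where it ran as a monomer, then prepared in Ar-purged buffer with excess dithionite. CO from a saturated solution was titrated into a septum-capped 10 cm cuvette, the CO-bound Soret band was followed, and data were fit to a single-site saturation model.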

[15] = biological target: T5, Bt sGC β1(1–359) (Bos taurus, UniProt P16068); assay: CO titration monitoring the CO-bound Soret band; type: binding, Bos taurus (bovine); conditions: read-out: Kd^CO; no stimulator; 1 μM protein
T5 sequence (P16068 1-359): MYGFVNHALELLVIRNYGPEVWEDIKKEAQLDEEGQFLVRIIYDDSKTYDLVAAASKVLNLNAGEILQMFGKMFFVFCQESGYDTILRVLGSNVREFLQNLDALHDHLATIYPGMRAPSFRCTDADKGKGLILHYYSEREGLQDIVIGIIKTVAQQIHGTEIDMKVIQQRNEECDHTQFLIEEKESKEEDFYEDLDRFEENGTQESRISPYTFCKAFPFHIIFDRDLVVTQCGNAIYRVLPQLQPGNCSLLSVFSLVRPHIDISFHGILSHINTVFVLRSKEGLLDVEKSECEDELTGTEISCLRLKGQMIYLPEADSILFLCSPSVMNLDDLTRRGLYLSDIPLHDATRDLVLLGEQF
Procedure, shortened: as §2

[16] = biological target: Hs sGC (full length); conditions: read-out: Kd^CO; no stimulator; ref 77; cited from earlier work
[17] = biological target: Bt sGC (full length); conditions: read-out: Kd^CO, no stimulator, cited from earlier work
[18] = system: sGC; conditions: cited from earlier work
[19] = biological target: T6, Ms sGC α1 PAS (Manduca sexta, UniProt O77105); assay: Fluorescence anisotropy of YC-1; type: binding
T6 sequence (O77105 279-404): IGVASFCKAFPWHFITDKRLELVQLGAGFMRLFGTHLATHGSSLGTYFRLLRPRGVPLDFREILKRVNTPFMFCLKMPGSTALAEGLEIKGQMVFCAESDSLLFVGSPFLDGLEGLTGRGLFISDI

[20] = system: lysozyme; assay: Fluorescence anisotropy of YC-1; type: binding; conditions: 2 μM YC-1, 20 °C
[21] = system: β1 PAS domain; assay: Fluorescence anisotropy of YC-1; type: binding, Manduca sexta; conditions: 2 μM YC-1, 20 °C; likely non-specific
[22] = system: Ms sGC β1 (1–380); assay: Soret band shift on YC-1 addition; type: binding, Manduca sexta; conditions: CO-saturated protein
[23] = biological target: Bt sGC (full length); conditions: read-out: Kd^YC-1′, +CO; measured in the presence of GTP; cited from earlier work

For `Nc1nc(-c2nn(Cc3ccccc3F)c3ncccc23)ncc1C1CC1` [BAY 41–2272], the Kd [1] was 80 ± 10 nM, the “Effect of α1 H-NOX removal on stimulator binding (Ms sGC-NT21 vs Ms sGC-NT13)” value [2] was ~ 9 fold and the “Kd^CO/Kd^CO′ cooperativity factor” value [3] was 31 ± 5. The Kd [4] was 90 ± 20 nM, the Kd ([5]; Kd^BAY, −NO/CO, estimated assuming linked equilibria: (Kd^CO/Kd^CO′) Kd^BAY′) was 17000 ± 3000 nM and the “Solubility in aqueous buffer” value [6] was “poor solubility”. For the same molecule, the EC50 [7] was 300 nM, the “Kd^CO/Kd^CO′ cooperativity factor” value [8] was 212 ± 23 and the Kd [9] was 30 ± 10 nM. For the same molecule, the “Kint (CO) cooperativity factor” value [9] was 58 ± 7.
In the case of `[C-]#[O+]` [CO], the Kd ([3]; read-out: Kd^CO, no stimulator, 10 cm cuvette, 0.1 μM protein) is reported as 2200 ± 200 nM, the “Fold tighter CO binding than Ms sGC proteins containing the α1 H-NOX domain” value ([3]; removal of the α1 H-NOX domain) is reported as 20–40 fold and 24 fold and the Kd [10] is reported as 50000 to 100000 nM and 50000 to 90000 nM. For the same molecule, the Kd [11] was 50000 ± 3000 nM, the “Fold less tight CO binding than Ms sGC β1(1–380)” value [12] was ~ 8 fold and the Kd ([12]; read-out: Kd^CO, no stimulator, 1 cm cuvette, 0.5 μM protein) was 1600 ± 200 nM. For the same molecule, the Kd ([13]; ref 33) was 77000 ± 7000 nM, the Kd ([13]; ref 43) was 90000 ± 9000 nM and the Kd ([14]; absence of the alpha chain) was about 200 nM. For the same molecule, the Kd ([14]; no stimulator, 10 cm cuvette, 0.1 μM protein) was ~200 nM and 200 nM, the “Fold enhancement of CO binding on complete removal of the α1 chain” value ([14]; vs heterodimeric Ms sGC) was 265 fold and the Kd [15] was 15000 ± 4000 nM. For the same molecule, the Kd ([8]; read-out: Kd^CO, no stimulator, 1 μM protein) was 53000 ± 4000 nM, the Kd [16] was 260000 nM and the Kd ([17]; ref 51) was 127000 nM. For the same molecule, the Kd ([17]; ref 76) was 97000 nM.
In the case of `OCc1ccc(-c2nn(Cc3ccccc3)c3ccccc23)o1` [YC-1], the Kd [1] is reported as 800 ± 100 nM, the Kd ([2]; Kd, CO complexes (presence of CO), over constructs, Ms sGC-NT13 and Ms sGC-NT21) is reported as 600 to 1100 nM and ~1000 nM and the “Effect of α1 H-NOX removal on stimulator binding (Ms sGC-NT21 vs Ms sGC-NT13)” value [2] is reported as ~ 2 fold. The “Stimulation of sGC” value ([18]; in the absence of NO) was “two- to four-fold”, the “Activation of sGC” value ([18]; synergistically with CO or NO) was “several hundred fold” and the “Tightening of the CO dissociation constant upon YC-1 binding” value ([3]; 50 μM YC-1) was 10 fold. For the same molecule, the “Kd^CO/Kd^CO′ cooperativity factor” value [3] was 11 ± 1, the Kd [19] was over 100000 nM and the Kd [4] was 600 ± 100 nM. For the same molecule, the “Kint (CO) cooperativity factor” value ([5]; from global fitting) was 19 and 19 ± 2, the “Binding of YC-1 by fluorescence anisotropy” value [20] was “not for lysozyme” and the “Solubility in aqueous buffer” value [6] was “poor solubility”. For the same molecule, the “Kint, cooperativity in CO binding” value ([14]; any of the constructs missing the α1 chain) was ~ 1, the “Binding of YC-1 by fluorescence anisotropy” value [21] was “weak signal” and the “Kd^CO/Kd^CO′ cooperativity factor” value [8] was 19 ± 3. The “Shift in Soret band maxima upon YC-1 binding” value [22] was “not observed”, the “Kint (CO) cooperativity factor” value [9] was 14 and 13.8 ± 0.3 and the Kd [23] was about 8000 nM.
